From ChEMBL document CHEMBL3576780, “Effects of resveratrol on benign prostatic hyperplasia by the regulation of inflammatory and apoptotic proteins” (2015)
Active and inactive are the calls of the source.

Legend:
Type in all cases: functional, organism-based
Rattus norvegicus [1] = experiment: Reduction in proliferating cell nuclear antigen expression in prostate tissue in BPH-induced Sprague-Dawley rat model at 5 mg/kg, po daily for 4 weeks by Western blot analysis
Rattus norvegicus [2] = experiment: Reduction in prostate weight in BPH-induced Sprague-Dawley rat model at 5 mg/kg, po daily for 4 weeks in presence testosterone propionate of 10 mg/kg, intramuscular injection for 4 weeks; settings: Prostate gland
Rattus norvegicus [3] = experiment: Reduction in procaspase 3 expression in prostate tissue in BPH-induced Sprague-Dawley rat model at 1 mg/kg, ip daily for 4 weeks by Western blot analysis; settings: Prostate gland
How it was run: (§1)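 Prostate homogenized in lysis buffer, 30 μg protein run on SDS-PAGE, PVDF blot, antibody probing, ECL detection, β-actin internal control, densitometry. Mean ± SEM, n = 6 rats/group; one-way ANOVA with Dunnett's test.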

Rattus norvegicus [4] = experiment: Reduction in thickness of epithelium tissue in prostate tissue in BPH-induced Sprague-Dawley rat model at 1 mg/kg, ip daily for 4 weeks by Hematoxylin and eosin staining based microscopy; settings: Prostate gland
How it was run: (§2)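 Prostates fixed in 4% buffered formalin, paraffin embedded, cut at 4 μm, stained with H&E and imaged at original magnification 40×. Epithelial thickness measured by pathologists. Rats received testosterone propionate 10 mg/kg im daily for 4 weeks with daily treatment; n = 6 per group.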

Rattus norvegicus [5] = experiment: Reduction in Bcl2 expression in prostate tissue in BPH-induced Sprague-Dawley rat model at 1 mg/kg, ip daily for 4 weeks by Western blot analysis; settings: Prostate gland
Rattus norvegicus [6] = experiment: Reduction in iNOS expression in prostate tissue in BPH-induced Sprague-Dawley rat model at 1 mg/kg, ip daily for 4 weeks by Western blot analysis; settings: Prostate gland
Rattus norvegicus [7] = experiment: Reduction in prostate weight in BPH-induced Sprague-Dawley rat model at 1 mg/kg, ip daily for 4 weeks in presence testosterone propionate of 10 mg/kg, intramuscular injection for 4 weeks; settings: Prostate gland
Rattus norvegicus [8] = experiment: Reduction in Bcl2 to Bax ratio in prostate tissue in BPH-induced Sprague-Dawley rat model at 1 mg/kg, ip daily for 4 weeks by Western blot analysis; settings: Prostate gland
How it was run: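 Male Sprague-Dawley rats, BPH induced by daily im testosterone propionate 10 mg/kg for 4 weeks with daily dosing. Prostate lysate (30 μg protein) Western blotted; Bax and Bcl-2 band densities normalized to β-actin and expressed as Bax/Bcl-2 ratio. Mean ± SEM, n = 6 rats/group.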

Rattus norvegicus [9] = experiment: Increase in Bax expression in prostate tissue in BPH-induced Sprague-Dawley rat model at 1 mg/kg, ip daily for 4 weeks by Western blot analysis; settings: Prostate gland; how it was run: as §1
Rattus norvegicus [10] = experiment: Reduction in COX2 expression in prostate tissue in BPH-induced Sprague-Dawley rat model at 1 mg/kg, ip daily for 4 weeks by Western blot analysis; settings: Prostate gland; how it was run: as §1
Rattus norvegicus [11] = experiment: Reduction in 5alpha-reductase mRNA level in prostate tissue in BPH-induced Sprague-Dawley rat model at 1 mg/kg, ip daily for 4 weeks by quantitative real-time PCR analysis; settings: Prostate gland
How it was run: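 Prostate tissue 5α-reductase 2 mRNA quantified by real-time PCR in male Sprague-Dawley rats given testosterone propionate 10 mg/kg im daily for 4 weeks plus daily treatment; mean ± SEM, n = 6 rats/group.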

Rattus norvegicus [12] = experiment: Reduction in prostate cell proliferation and gland development in BPH-induced Sprague-Dawley rat model at 1 mg/kg, ip daily for 4 weeks by Hematoxylin and eosin staining based microscopy; how it was run: as §2
Rattus norvegicus [13] = experiment: Reduction in Bcl-xL expression in prostate tissue in BPH-induced Sprague-Dawley rat model at 1 mg/kg, ip daily for 4 weeks by Western blot analysis; settings: Prostate gland; how it was run: as §1
Rattus norvegicus [14] = experiment: Reduction in PARP1 expression in prostate tissue in BPH-induced Sprague-Dawley rat model at 1 mg/kg, ip daily for 4 weeks by Western blot analysis; settings: Prostate gland; how it was run: as §1
Rattus norvegicus [15] = experiment: Reduction in proliferating cell nuclear antigen in prostate tissue expression in BPH-induced Sprague-Dawley rat model at 1 mg/kg, ip daily for 4 weeks by Western blot analysis; how it was run: as §1

Measured: inhibition

CC(C)(C)NC(=O)[C@H]1CC[C@H]2[C@@H]3CC[C@H]4NC(=O)C=C[C@]4(C)[C@H]3CC[C@]12C
active: Rattus norvegicus [1] | Rattus norvegicus [2]

Oc1ccc(/C=C/c2cc(O)cc(O)c2)cc1
not listed: Rattus norvegicus [1] | Rattus norvegicus [2]
active: all other assays above
